hDAT+cocaine: human DAT dopamine uptake with cocaine, either direction. Q01959. LLC-PK1 hDAT cells, [14C]-dopamine uptake with cocaine IC80; actives deviate in either direction. B-score at 10 µM. 110,000 tested, 1.3% active. AID 449768;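 active means Z score or B-score, a plate-position-corrected score, falls beyond the plate's 99.7% confidence bounds, in either direction; inactive means both scores lie inside the 99.7% bounds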
Target sequence (Q01959 whole entry, looked up): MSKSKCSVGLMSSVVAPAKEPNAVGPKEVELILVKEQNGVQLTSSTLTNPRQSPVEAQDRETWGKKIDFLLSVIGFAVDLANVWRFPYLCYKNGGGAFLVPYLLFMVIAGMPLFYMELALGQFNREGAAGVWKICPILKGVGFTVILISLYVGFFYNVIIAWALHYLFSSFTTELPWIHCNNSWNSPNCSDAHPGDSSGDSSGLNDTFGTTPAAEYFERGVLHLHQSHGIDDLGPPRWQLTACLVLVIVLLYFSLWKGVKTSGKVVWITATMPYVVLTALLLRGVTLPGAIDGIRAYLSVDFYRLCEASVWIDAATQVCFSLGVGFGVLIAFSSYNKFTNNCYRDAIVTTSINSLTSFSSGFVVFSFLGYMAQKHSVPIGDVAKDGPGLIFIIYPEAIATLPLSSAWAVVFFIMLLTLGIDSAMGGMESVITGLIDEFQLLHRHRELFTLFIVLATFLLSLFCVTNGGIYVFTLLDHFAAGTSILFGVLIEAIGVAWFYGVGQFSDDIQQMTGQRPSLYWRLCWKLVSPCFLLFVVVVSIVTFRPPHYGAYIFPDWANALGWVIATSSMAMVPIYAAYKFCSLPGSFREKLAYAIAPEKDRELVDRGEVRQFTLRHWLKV
WT yeast gro inh: growth inhibition of WT yeast, mitochondrial fusion screen | mitochondrial fusion phenotypic screen, WT strain | inhibition, % at 10 µM | 190,000 tested, 2.1% active | AID 1362; in the data active means inhibition above about 58%; tested in S. cerevisiae
Measles CPE: protection of cells from measles virus; Measles virus-infected cells, CPE protection, absorbance; protection (pct of control), % at 4 µM; 140,000 tested, 1.5% active; AID 841; in the data active means protection mostly above about 24%, no sharp cut-off; inactive means mostly below about 26%
Yeast life ext: yeast lifespan extension; S. cerevisiae growth with nicotinamide, OD615; deaD strain in restrictive glucose medium; 130,000 tested, 0.68% active; AID 775; inhibition of the nicotinamide effect, % at 10 µM;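 active means inhibition above a set limit, placed 3 SD over the median of all compounds, cut at about 26% in these data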
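Test system: DeaD-strain S. cerevisiae / Buffer or medium: restrictive glucose medium / Also added: nicotinamide 1.5 mM / Doses: one concentration, 10 µM, DMSO 0.25% / Schedule: 48 h at 30 °C / Signal: OD615 measurement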
RAM network inh: inhibitors of the yeast RAM network; S. cerevisiae dse1pr::URA3 reporter, 5-FOA growth OD615, 2 d; analog-sensitive cbk1-as2 kinase mutant strain; AID 868; inhibition, % at 50 µM; 190,000 tested, 1.8% active;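 active means inhibition above a set limit, 3 SD over mean compound inhibition, cut at about 8.4% in these data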;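 further: inhibition rescues growth on 5-FOA so higher OD means more RAM inhibition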
BB579 growth dn: reduces growth of yeast BB579 in restrictive medium; 140,000 tested, 0.51% active; inhibition, % at 10 µM; S. cerevisiae BB579 growth, OD615, 48 h;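 active means inhibition above a set limit, 3 SD over the mean compound inhibition, cut at about 44% in these data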
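System: Saccharomyces cerevisiae DeaD strain BB579, replicative lifespan model yeast. Buffer or medium: restrictive glucose-based CSMM-D medium. Doses: one dose, 10 µM compound with 0.25% DMSO. Timing: 4 h preincubation and 48 h exposure at 30 °C. Detection: turbidity as optical density at 615 nm. Benchmarks: amphotericin B 10 µg/mL, positive.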
RAM 5-FOA: RAM network inhibitors in efflux-deficient yeast. 1,200 tested, under 10 active. S. cerevisiae efflux-deficient reporter strain, 5-FOA growth OD615, 2 days. max inhibition, %. shares compounds with RAM network inh; call rule not given here
Of the large screens only hits and unclear results are named; the others gave an inactive call (follow-up assays come after a bar, where shown). This is a sample that favours compounds with a hit; in the whole collection about 6.1% have one here.

C=CCC(NCc1ccco1)c1ccc(OC)cc1OC (stereo not given)	none
COc1ccc(N(CC(=O)NCc2ccc(C)cc2)S(=O)(=O)c2c(C)nn(C)c2C)cc1	RAM network inh 15 (no result: hDAT+cocaine) | RAM 5-FOA inactive
C/C(=N\Nc1ccc(C(F)(F)F)cc1[N+](=O)[O-])C1CC1	none (no result: hDAT+cocaine)
CCC(C)(C)NC(=O)/C=C/c1cnc2ccccc2n1	none (no result: hDAT+cocaine)
CCOC(=O)c1sc(NC(=S)NC(=O)c2ccccc2)c(C(=O)OCC)c1C	none (no result: hDAT+cocaine)
CCOC(=O)C(C)Sc1cc(CS(=O)(=O)c2ccccc2)nc(-c2ccccc2)n1 (stereo not given)	RAM network inh 12 | RAM 5-FOA inactive
Cc1ccc(-n2nnnc2SCC(=O)NC(C(=O)O)(c2ccccc2)c2ccccc2)cc1C	none (no result: hDAT+cocaine, Measles CPE, Yeast life ext, BB579 growth dn)
COc1ccc(C(=O)OCC(=O)c2ccc(C3CCCCC3)cc2)cc1	RAM network inh 11 | RAM 5-FOA inactive
Cc1nn(Cc2ccccc2)c(Cl)c1C(=O)OCc1nnc(-c2ccccc2)o1	RAM network inh 16 | RAM 5-FOA inactive
Nc1nc(-c2ccccc2)c(N=Nc2cccnc2)s1	RAM network inh 13 (no result: hDAT+cocaine, Measles CPE, Yeast life ext, BB579 growth dn) | RAM 5-FOA inactive
COc1ccc(CC(=O)n2nc(-c3ccc(Cl)cc3)nc2NCc2ccco2)cc1	RAM network inh 14 | RAM 5-FOA inactive
Cc1ccc(-c2nnn(CC(=O)N(Cc3ccccc3)C(C(=O)NC3CCCC3)c3ccncc3)n2)o1 (stereo not given)	none
c1ccc(N2CCN(Cc3nnnn3C3CCCCC3)CC2)cc1	none
O=[N+]([O-])c1ccc(-c2csc(N3CCc4ccccc4C3)n2)cc1	none (no result: hDAT+cocaine)
Cc1ccc(NC(=O)c2ccccc2F)cc1S(=O)(=O)N1CCCCCC1	RAM network inh 13 (no result: hDAT+cocaine, Measles CPE, Yeast life ext, BB579 growth dn) | RAM 5-FOA inactive
COC(=O)c1ccccc1NC(=O)c1cccc(COc2ccccc2Cl)c1	RAM network inh 12 | RAM 5-FOA inactive
COc1cc(/C=C2/NC(=O)NC2=O)cc(Br)c1OCc1ccccc1	none (no result: hDAT+cocaine, Measles CPE, Yeast life ext, BB579 growth dn)
O=C(CSc1ccc(Cl)cc1Cl)N1CCC(c2nc3ccccc3s2)CC1	RAM network inh 13 | RAM 5-FOA inactive
O=C(C1=C[C@@H](c2ccc(Br)cc2)C[C@@H](OCCCCO)O1)N1CCN(Cc2ccccc2)CC1	none (no result: Measles CPE, Yeast life ext, BB579 growth dn)
CCCN(CC1CC1)C(=O)CSc1ncnc2sc(C)c(C)c12	RAM network inh 14 | RAM 5-FOA inactive
CC(C)Nc1nc(-c2ccccc2)nc(-n2ccnc2)n1	none
COc1ccc(CCNC(=S)Nc2ccc(OC)cc2)cc1	none (no result: hDAT+cocaine)
Cn1c(/C=N/Nc2nc3ccccc3[nH]2)nc2ccccc21	none (no result: hDAT+cocaine, Measles CPE, Yeast life ext, BB579 growth dn)
O=C(OCc1ccccc1)C1=[N+]([O-])OC(C(=O)OCc2ccccc2)C1c1c[nH]c2ccccc12 (stereo not given)	RAM network inh 12 | RAM 5-FOA inactive
Cc1cc(C)c(S(=O)(=O)Nc2ccc3c(c2)CCC3)c(C)c1	WT yeast gro inh 77, RAM network inh 13 (no result: hDAT+cocaine) | RAM 5-FOA inactive
O=C(Nc1cccnc1)C1CCCN(S(=O)(=O)c2cccc3nsnc23)C1 (stereo not given)	none
Cc1cccc(N2CCN(C(=O)COc3cccc4c3OC(C)(C)C4)CC2)c1C	none (no result: hDAT+cocaine)
O=C(O)CCCN=CC1=C(O)CNC1=O	none (no result: hDAT+cocaine, Measles CPE, Yeast life ext, BB579 growth dn)
CCOC(=O)CCCSc1nnc(CCCCCN2C(=O)c3cccc4cccc(c34)C2=O)o1	RAM network inh 14 (no result: hDAT+cocaine) | RAM 5-FOA inactive
O=S(=O)(c1ccccc1)n1nc(-c2ccccc2)nc1NCc1ccco1	RAM network inh 16 | RAM 5-FOA inactive
O=C(c1cc([N+](=O)[O-])ccc1N1CCCCC1)N1CCCCC1	none
COc1cccc(-c2csc3nnc(SCC(=O)NCc4cccs4)n23)c1	RAM network inh 17 | RAM 5-FOA inactive
Cc1ccc(C(=O)n2nc(-c3ccccc3)nc2NCc2ccco2)cc1	RAM network inh 13 | RAM 5-FOA inactive
C=CCNC(=O)c1ccc2c(c1)nnn2C	RAM network inh 14 | RAM 5-FOA inactive
COc1ccccc1NC(=O)CNc1ccc(F)c(Cl)c1	none (no result: hDAT+cocaine)
COCCCn1c(SCC(=O)N2CCc3ccccc32)nnc1-c1ccoc1C	none (no result: WT yeast gro inh, Measles CPE, Yeast life ext, RAM network inh, BB579 growth dn)
COc1ccc(N=C2S/C(=C\c3ccc(C)s3)C(=O)N2CC(C)C)cc1	RAM network inh 15 | RAM 5-FOA inactive
O=C(Nc1cc(Cl)ccc1N1CCCCC1)c1cccs1	none
COc1cccc(NC(=O)COc2ccc(S(=O)(=O)NC(C)C)cc2)c1	none (no result: Yeast life ext)
CCOc1cc(C2C3=C(CCCC3=O)N(CCC(=O)O)C3=C2C(=O)CCC3)ccc1OS(=O)(=O)c1ccc(C)cc1	none (no result: hDAT+cocaine)
COc1ccccc1-c1ccc(/C=C2/C=C(CC(C)C)OC2=O)o1	RAM network inh 14 (no result: hDAT+cocaine) | RAM 5-FOA inactive
CCOC(=O)N1CCN(c2nc(-c3cccc(OC)c3)cc(C(F)(F)F)n2)CC1	RAM network inh 12 | RAM 5-FOA inactive
COc1ccc([N+](=O)[O-])cc1NC(=O)c1cc(C)c(C)o1	none (no result: hDAT+cocaine, Measles CPE, Yeast life ext, BB579 growth dn)
CSc1ccc(Cl)c(C(=O)NCCOc2cc(C(C)C)ccc2C)c1	WT yeast gro inh 67, RAM network inh 14 | RAM 5-FOA inactive
Cc1ccc(C(=O)Nc2cc(Cl)ccc2N2CCCCC2)s1	WT yeast gro inh 68, RAM network inh 14 | RAM 5-FOA inactive
CS(=O)(=O)Nc1ccc(C(=O)Nc2ccccc2Sc2ccccc2)cc1	RAM network inh 12 (no result: hDAT+cocaine) | RAM 5-FOA inactive
CN(c1ccc(C(=O)NCCSCc2ccc(Cl)cc2)cc1)S(=O)(=O)c1ccccc1	RAM network inh 20 (no result: hDAT+cocaine) | RAM 5-FOA inactive
CCn1ncc(Br)c1C(=O)Nc1cc([N+](=O)[O-])ccc1C	none (no result: hDAT+cocaine)
O=C(N/N=C/c1ccc(-c2ccccc2Cl)o1)c1ccccc1	none (no result: hDAT+cocaine, Measles CPE, Yeast life ext, BB579 growth dn)
CCN1C(=O)N(c2ccc(Cl)cc2)C(C)=CC1(C)C	none
COc1cccc(-c2cc(C(F)(F)F)nc(N3CCN(c4ccccc4)CC3)n2)c1	RAM network inh 16 | RAM 5-FOA inactive
COc1ccc(/C=C/CN2CCCC(CO)(Cc3cccc(Cl)c3)C2)cc1 (stereo not given)	none (no result: hDAT+cocaine, Measles CPE, Yeast life ext, BB579 growth dn)
O=C(/C=C/c1cccc(Cl)c1)NCCN1CCOCC1	none (no result: hDAT+cocaine)
CC(C)N(Cc1nc(-c2ccc(Cl)cc2)no1)C(=O)/C=C/c1ccccc1	RAM network inh 12 (no result: hDAT+cocaine) | RAM 5-FOA inactive
O=C(CN(C(=O)CCC(=O)Nc1ccccn1)c1ccc2c(c1)OCCO2)NCCc1ccccc1	RAM network inh 15 (no result: Yeast life ext) | RAM 5-FOA inactive
CC(C)OCCCNC(=O)C(NS(=O)(=O)c1ccc2c(c1)c(=O)n(C)c(=O)n2C)c1ccccc1 (stereo not given)	RAM network inh 13 (no result: hDAT+cocaine, Measles CPE, Yeast life ext, BB579 growth dn) | RAM 5-FOA inactive
Cc1cccc(OCCC(=O)Nc2ccc(S(=O)(=O)N3CCCC3)cc2)c1	none

Compound activity (PubChem)
